# Assay results: ChEMBL document CHEMBL4610063, “Mangiferin: A promising natural xanthone from Mangifera indica for the control of acyclovir - resistant herpes simplex virus 1 infection” (Bioorg Med Chem, 2020)
# Calls of active or inactive are those of the source. The calls are words filed in the database; no cut-off is given here.
# Columns and labels:
# [1] = tested on: Human alphaherpesvirus 1; assay: Antiviral activity against ACV-resistant Herpes simplex virus 1 AR-29 infected in African green monkey Vero cells assessed as inhibition of viral infection at 25 ug/ml measured after 72 hrs by crystal violet staining based plaque reduction assay relative to control; type: functional; conditions: Human alphaherpesvirus 1, AR-29, Vero
# In short: (§1)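 Plaque reduction in Vero cells. Mangiferin at 3.12, 6.25, 12.5 or 25 μg/mL is added at infection (0 h) with HSV-1 (10^5 PFU/mL). Agarose overlay with 25 mM MgCl2, 72 h at 37 °C/5% CO2, 20% formaldehyde fix, 0.5% crystal violet stain. %VI is taken against virus control. IC50 comes from linear regression of inhibition curves. Triplicate independent experiments.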
# [2] = tested on: Human alphaherpesvirus 1; assay: Antiviral activity against ACV-sensitive Herpes simplex virus 1 KOS infected in African green monkey Vero cells assessed as inhibition of viral infection at 25 ug/ml measured after 72 hrs by crystal violet staining based plaque reduction assay relative to control; type: functional; conditions: Human alphaherpesvirus 1, strain KOS; in short: as §1
# [3] = tested on: Human alphaherpesvirus 1; assay: Antiviral activity against ACV-resistant Herpes simplex virus 1 AR-29 infected in African green monkey Vero cells assessed as inhibition of viral adsorption at 25 ug/mL preincubated for 30 mins and measured after 1 hr by plaque reduction assay relative to control; type: functional; conditions: Human alphaherpesvirus 1, AR-29, Vero
# In short: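 Vero cells pre-chilled 30 min at 4 °C, then given mangiferin (3.12–25 μg/mL) together with HSV-1 AR-29 (10^5 PFU/mL) for 1 h adsorption at 4 °C. Plaque reduction assay follows: nutrient agarose overlay with 25 mM MgCl2, 72 h at 37 °C/5% CO2, formaldehyde fixation, crystal violet stain. %VI = [1 − PFU treated/PFU virus control] × 100.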
# [4] = tested on: Human alphaherpesvirus 1; assay: Antiviral activity against ACV-sensitive Herpes simplex virus 1 KOS infected in African green monkey Vero cells assessed as inhibition of viral adsorption at 3.12 ug/mL preincubated for 30 mins and measured after 1 hr by plaque reduction assay relative to control; type: functional; conditions: Human alphaherpesvirus 1, strain KOS
# In short: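 Vero cells pre-chilled 30 min at 4 °C, then given mangiferin (3.12–25 μg/mL) together with HSV-1 KOS (10^5 PFU/mL); 1 h adsorption at 4 °C, then plaque reduction: agarose/DMEM overlay with 25 mM MgCl2, 72 h at 37 °C, formaldehyde fixation, crystal violet stain. %VI = 1 − PFU treated/PFU virus control; triplicate independent experiments.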
# [5] = Toxicity in Balb/c mouse infected with ACV-sensitive Herpes simplex virus 1 KOS assessed as effect on body weight at 0.7% w/w applied topically 5 times a day at 3 hrs interval for 10 days measured on day 10 post infection; conditions: in vivo, topical_or_ocular
# [6] = Toxicity in Balb/c mouse infected with ACV-resistant Herpes simplex virus 1 AR-29 assessed as death at 0.7% w/w applied topically 5 times a day at 3 hrs interval for 10 days measured on day 10 post infection; conditions: in vivo, topical_or_ocular
# [7] = tested on: Human alphaherpesvirus 1; assay: Antiviral activity against ACV-sensitive Herpes simplex virus 1 KOS infected in male Balb/c mouse assessed as change in epidermis thickness at 0.7% w/w applied topically 5 times a day at 3 hrs interval for 10 days measured on day 10 post infection by H and E staining based histological analysis; conditions: strain KOS
smiles,measurement,setting,value
O=c1c2cc(O)c(O)cc2oc2cc(O)c([C@@H]3O[C@H](CO)[C@@H](O)[C@H](O)[C@H]3O)c(O)c12 [MANGIFERIN],inhibition at 25 µg/mL,[1],100%
same,inhibition at 25 µg/mL,[2],100%
same,inhibition at 25 µg/mL,[3],74%
same,inhibition at 3.12 µg/mL,[4],29.2%
same,Activity,[5],Non-Toxic
same,Activity,[6],Non-Toxic
same,Activity,[7],inactive
